The record followed here is ChEMBL document CHEMBL4765329, “Exploration of carbamide derived pyrimidine-thioindole conjugates as potential VEGFR-2 inhibitors with anti-angiogenesis effect” (Eur J Med Chem, 2020).

Assay [1] concerns HUVEC. Description: Antiangiogenic activity against human HUVEC cells assessed as inhibition of tube formation measured after 16 hrs by matrigel based tube formation assay. In kind it is functional, cell-based. The following applies: dose 2.5-5 µM. The essentials: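 HUVECs were plated on Matrigel with 2.5 and 5 μM test agent, alongside a reference VEGFR-2 inhibitor. Tube networks were imaged, and quantification covered cell-covered area, tube length, branching points and total loops.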

Assay [2] has as its system HUVEC. As to the kind of experiment: Antimigratory activity against human HUVEC cells assessed as inhibition of cell invasion measured by inverted fluorescence microscope based transwell assay. As to conditions: dose 2.5-5 µM. It is filed as functional. In a few lines: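 A Boyden chamber (transwell) invasion assay used HUVECs passing through Matrigel and a membrane barrier. Treatment was 2.5 and 5 µM, with a reference VEGFR-2 inhibitor as standard. Invaded cells on the bottom side were compared with untreated control.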

Assay [3] concerns MDA-MB-231. As to the kind of experiment: Antimigratory activity against human MDA-MB-231 cells assessed as inhibition of cell migration at 2.5 uM measured after 24 hrs by phase contrast microscope based wound healing assay. It is filed as functional. The essentials:
(§1)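 Confluent MDA-MB-231 monolayers (DMEM, 10% FBS) were scratched with a sterile pipette tip and then treated. Wound closure was imaged by phase contrast microscopy after 24 h and compared with untreated control.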

Assay [4] has as its system MDA-MB-231. Description: Antimigratory activity against human MDA-MB-231 cells assessed as inhibition of cell migration at 5 uM measured after 24 hrs by phase contrast microscope based wound healing assay. In kind it is functional. In a few lines: as §1
Assay [5] relates to MDA-MB-231. Description: Induction of apoptosis in human MDA-MB-231 cells assessed as induction of morphological changes by measuring chromatin condensation measured after 48 hrs by Hoechst stain based flourescence assay in relative to control. It is filed as functional, cell-based. As to conditions: dose 2.5-5 µM. The essentials:
(§2)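 MDA-MB-231 cells were treated at 2.5 and 5 µM and stained with Hoechst. Nuclei were examined by fluorescence for chromatin condensation, nuclear shrinkage, and pyknotic or fragmented nuclei against untreated control.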

Assay [6] deals with MDA-MB-231. Description: Induction of apoptosis in human MDA-MB-231 cells assessed as induction of morphological changes by measuring nuclear shrinkage and fragmentation in nucleus measured after 48 hrs by Hoechst stain based flourescence assay in relative to control. It is filed as functional, cell-based. As to conditions: dose 2.5-5 µM. In a few lines: as §2
The test system of assay [7] is MDA-MB-231. Description: Induction of apoptosis in human MDA-MB-231 cells assessed as viable cells at 2.5 uM measured after 48 hrs by Annexin V-FITC/Propidium iodide stain based flow cytometry assay (reference value: 95.3%). It is filed as functional. As to conditions: read-out: Activity. For orientation: A flow cytometer gives signals particle by particle.
The test system of assay [8] is MDA-MB-231. As to the kind of experiment: Induction of apoptosis in human MDA-MB-231 cells assessed as early apoptotic cells at 2.5 uM measured after 48 hrs by Annexin V-FITC/Propidium iodide stain based flow cytometry assay (reference value: 3.2%). In kind it is functional.
Assay [9] relates to MDA-MB-231. As to the kind of experiment: Induction of apoptosis in human MDA-MB-231 cells assessed as late apoptotic cells at 2.5 uM measured after 48 hrs by Annexin V-FITC/Propidium iodide stain based flow cytometry assay (reference value: 1.2%). In kind it is functional.
In assay [10] the test system is MDA-MB-231. As to the kind of experiment: Induction of apoptosis in human MDA-MB-231 cells assessed as necrotic cells at 2.5 uM measured after 48 hrs by Annexin V-FITC/Propidium iodide stain based flow cytometry assay (reference value: 0.3%). In kind it is functional.
Assay [11] has as its system MDA-MB-231. Description: Induction of apoptosis in human MDA-MB-231 cells assessed as viable cells at 5 uM measured after 48 hrs by Annexin V-FITC/Propidium iodide stain based flow cytometry assay (reference value: 95.3%). In kind it is functional. As to conditions: read-out: Activity.
Assay [12] has as its system MDA-MB-231. Description: Induction of apoptosis in human MDA-MB-231 cells assessed as early apoptotic cells at 5 uM measured after 48 hrs by Annexin V-FITC/Propidium iodide stain based flow cytometry assay (reference value: 3.2%). In kind it is functional.
Assay [13] concerns MDA-MB-231. As to the kind of experiment: Induction of apoptosis in human MDA-MB-231 cells assessed as late apoptotic cells at 5 uM measured after 48 hrs by Annexin V-FITC/Propidium iodide stain based flow cytometry assay (reference value: 1.2%). In kind it is functional.
The test system of assay [14] is MDA-MB-231. As to the kind of experiment: Induction of apoptosis in human MDA-MB-231 cells assessed as necrotic cells at 5 uM measured after 48 hrs by Annexin V-FITC/Propidium iodide stain based flow cytometry assay (reference value: 0.3%). In kind it is functional.
The test system of assay [15] is MDA-MB-231. As to the kind of experiment: Induction of mitochondrial membrane potential loss in human MDA-MB-231 cells assessed as increase in depolarised cells measured after 48 hrs by JC-1 stain based flow cytometry assay relative to control. In kind it is functional, cell-based. The following applies: dose 2.5-5 µM. The essentials: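 MDA-MB-231 cells were treated at 2.5 and 5 µM and stained with JC-1. Depolarised mitochondria were scored by green monomer signal and healthy mitochondria by red J-aggregates, against control.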

In assay [16] the test system is MDA-MB-231. As to the kind of experiment: Induction of mitochondrial membrane potential loss in human MDA-MB-231 cells assessed as generation of ROS at 2.5 uM measured after 48 hrs by carboxy […] stain based flow cytometry assay relative to control. In kind it is functional, cell-based. The essentials: (§3)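 MDA-MB-231 cells were treated at several doses and stained with carboxy-H2DCFDA. ROS were read as green DCF fluorescence relative to untreated control.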

The subject of assay [17] is MDA-MB-231. As to the kind of experiment: Induction of mitochondrial membrane potential loss in human MDA-MB-231 cells assessed as generation of ROS at 5 uM measured after 48 hrs by carboxy […] stain based flow cytometry assay relative to control. It is filed as functional, cell-based. The essentials: as §3
In the next assay the test system is A549. Description: cells. As to conditions: Homo sapiens, A549, 72 h.
The next assay concerns PC-3. Description: cells. The following applies: Homo sapiens, PC-3, 72 h.
Another assay deals with HepG2. As to the kind of experiment: cells. As to conditions: Homo sapiens, HepG2, 72 h.

Active and inactive are the calls of the source. The calls are words filed in the database; no cut-off is given here. A value given as a limit tells only on which side of the number the result lay.

Turning to `O=C(Nc1ccc(Cl)cc1)Nc1nc(Sc2c[nH]c3ccccc23)cc(N2CCCC2)n1`, the inhibition entry in the assay on HUVEC [1] and with HUVEC [2] was “Dose-dependent effect” throughout. Moreover, the inhibition result with MDA-MB-231 [3] and in the assay on MDA-MB-231 [4] was “Active” in each case. Besides, the Activity result was “Dose-dependent effect” in the assay on MDA-MB-231 [5]; “Dose-dependent effect” in the assay with MDA-MB-231 [6]; 19.4% in the assay with MDA-MB-231 [8]; 3.8% in the assay with MDA-MB-231 [9]; 0.5% in the assay with MDA-MB-231 [10]; 36.6% with MDA-MB-231 [12]. Further, the results for the Activity in the assay on MDA-MB-231 [13] and in the assay with MDA-MB-231 [14] were 11.2% and 0.9%, respectively. For the same compound, the viability at 2.5 µM in the assay on MDA-MB-231 [7] was 76.2%. The viability at 5 µM in the assay on MDA-MB-231 [11] amounted to 51.4%. Further, the outcome in the assay on MDA-MB-231 [15], in the assay on MDA-MB-231 [16] and with MDA-MB-231 [17] was Active. Further, the half-inhibitory concentration (IC50) (in general, the concentration at which inhibition is half-maximal) in the assay with A549 was 6.41 µM; in the assay on PC-3, 10.4 µM; in the assay with HepG2 it was 7.87 µM.
With `Cc1ccc(C)c(NC(=O)Nc2nc(Sc3c[nH]c4ccccc34)cc(N3CCCCC3)n2)c1`, the Activity entry in the assay on MDA-MB-231 [5] and in the assay on MDA-MB-231 [6] was “Dose-dependent effect” throughout. The outcome in the assay with MDA-MB-231 [15], in the assay on MDA-MB-231 [16] and in the assay with MDA-MB-231 [17] was Active. The figures for the IC50 in the assay on A549, in the assay with PC-3 and in the assay with HepG2 were 25.4 µM, greater than 50 µM and 6.44 µM, respectively.
